The source made the active and inactive calls. The calls are words filed in the database; no cut-off is given here.
Tests used:
CAL-27 [1] = assay: Potentiation of cisplatin-induced cytotoxicity against human CAL27 cells assessed as fold reduction in cisplatin IC50 at 1 uM preincubated for 48 hrs followed by cisplatin treatment measured after 72 hrs by MTT assay relative to cisplatin alone; assay type: functional
Procedure, shortened: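 Cells were preincubated 48 h with HDAC inhibitor, then cisplatin was added over a concentration range for 72 h, with MTT read-out. Shift factor is cisplatin-alone IC50 divided by combination IC50. Data are mean ± SEM of pooled data from at least three independent experiments, each in triplicate. Significance was by t test (p < 0.05).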

CAL-27 [2] = assay: Potentiation of 0.316 uM cisplatin-induced cytotoxicity against human CAL27 cells assessed as decrease in cell viability by measuring combination index at 1000 uM preincubated for 48 hrs followed by cisplatin treatment measured after 72 hrs by MTT assay; assay type: functional; settings: in the assay text read “at 1000 nM” for “at 1000 uM”
Procedure, shortened: (§1)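 Cal27 and cisplatin-resistant Cal27CisR cells were preincubated with the HDAC inhibitor for 48 h, then given cisplatin in combination. Viability was read by MTT after 72 h. The combination index was computed by the Chou–Talalay method: CI > 1 is antagonism, CI = 1 is additive, and CI < 0.9 is synergism. Points with fraction affected below 0.20 were flagged.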

CAL-27 [3] = assay: Potentiation of 0.5 uM cisplatin-induced cytotoxicity against human CAL27 cells assessed as decrease in cell viability by measuring combination index at 1000 uM preincubated for 48 hrs followed by cisplatin treatment measured after 72 hrs by MTT assay; assay type: functional; procedure, shortened: as §1
CAL-27 [4] = assay: Potentiation of 0.5 uM cisplatin-induced cytotoxicity against human CAL27 cells assessed as decrease in cell viability by measuring combination index at 2000 uM preincubated for 48 hrs followed by cisplatin treatment measured after 72 hrs by MTT assay; assay type: functional; procedure, shortened: as §1
CAL-27 [5] = assay: Potentiation of 5 uM cisplatin-induced cytotoxicity against human CAL27 cells assessed as decrease in cell viability by measuring combination index at 900 uM preincubated for 48 hrs followed by cisplatin treatment measured after 72 hrs by MTT assay; assay type: functional; settings: in the assay text read “at 900 nM” for “at 900 uM”
Procedure, shortened: (§2)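 HDAC inhibitor was added 48 h before cisplatin, then cells were exposed to cisplatin for 72 h and viability was read by MTT assay. Combination index was computed by the Chou–Talalay method: CI > 1 is antagonism, CI = 1 additive, CI < 0.9 synergism. Points with fraction affected below 0.20 were flagged.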

CAL-27 [6] = assay: Potentiation of 5 uM cisplatin-induced cytotoxicity against human CAL27 cells assessed as decrease in cell viability by measuring combination index at 1000 uM preincubated for 48 hrs followed by cisplatin treatment measured after 72 hrs by MTT assay; assay type: functional; settings: in the assay text read “at 1000 nM” for “at 1000 uM”; procedure, shortened: as §2
CAL-27 [7] = assay: Potentiation of 5 uM cisplatin-induced cytotoxicity against human CAL27 cells assessed as decrease in cell viability by measuring combination index at 2000 uM preincubated for 48 hrs followed by cisplatin treatment measured after 72 hrs by MTT assay; assay type: functional; settings: in the assay text read “at 2000 nM” for “at 2000 uM”; procedure, shortened: as §2
[8] = molecular target: T1, Histone deacetylase 1/6 (Homo sapiens) (UniProt Q13547+Q9UBN7); assay: Inhibition of HDAC1/HDAC6 in human Cal27CisR cells assessed as potentiation of 1 uM cisplatin-induced cytotoxicity by measuring combination index at 2000 uM preincubated for 48 hrs followed by cisplatin treatment measured after 72 hrs by MTT assay; assay type: cell-based
Procedure, shortened: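 Cal27CisR cells preincubated 48 h with the HDAC inhibitor, then exposed to cisplatin for 72 h. Viability read by MTT. Combination index calculated by the Chou–Talalay method: CI > 1 antagonism, CI = 1 additive, CI < 0.9 synergism. Points with fraction affected below 0.20 are flagged. Values are the mean of three experiments.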

[9] = molecular target: T1, Histone deacetylase 1/6 (Homo sapiens); assay: Inhibition of HDAC1/HDAC6 in human Cal27CisR cells assessed as potentiation of 5 uM cisplatin-induced cytotoxicity by measuring combination index at 1500 uM preincubated for 48 hrs followed by cisplatin treatment measured after 72 hrs by MTT assay; assay type: cell-based; procedure, shortened: as §1
CAL-27 [10] = assay: Induction of apoptosis in human CAL27 cells at 0.5 uM for 48 hrs by propidium iodide dye-based flow cytometry; assay type: functional, cell-based
[11] = molecular target: T1, Histone deacetylase 1/6 (Homo sapiens); assay: Inhibition of HDAC1/HDAC6 in human Cal27CisR cells assessed as potentiation of 20 uM cisplatin-induced cytotoxicity by measuring combination index at 900 nM preincubated for 48 hrs followed by cisplatin treatment measured after 72 hrs by MTT assay
[12] = molecular target: T1, Histone deacetylase 1/6 (Homo sapiens); assay: Inhibition of HDAC1/HDAC6 in human Cal27CisR cells assessed as potentiation of 10 uM cisplatin-induced cytotoxicity by measuring combination index at 1000 nM preincubated for 48 hrs followed by cisplatin treatment measured after 72 hrs by MTT assay
[13] = molecular target: T1, Histone deacetylase 1/6 (Homo sapiens); assay: Inhibition of HDAC1/HDAC6 in human Cal27CisR cells assessed as potentiation of 10 uM cisplatin-induced cytotoxicity by measuring combination index at 1500 nM preincubated for 48 hrs followed by cisplatin treatment measured after 72 hrs by MTT assay
[14] = molecular target: T1, Histone deacetylase 1/6 (Homo sapiens); assay: Inhibition of HDAC1/HDAC6 in human Cal27CisR cells assessed as potentiation of 10 uM cisplatin-induced cytotoxicity by measuring combination index at 2000 nM preincubated for 48 hrs followed by cisplatin treatment measured after 72 hrs by MTT assay
[15] = molecular target: T1, Histone deacetylase 1/6 (Homo sapiens); assay: Inhibition of HDAC1/HDAC6 in human Cal27CisR cells assessed as potentiation of 20 uM cisplatin-induced cytotoxicity by measuring combination index at 2000 nM preincubated for 48 hrs followed by cisplatin treatment measured after 72 hrs by MTT assay
[16] = molecular target: T1, Histone deacetylase 1/6 (Homo sapiens); assay: Inhibition of HDAC1/HDAC6 in human Cal27CisR cells assessed as potentiation of 3.16 uM cisplatin-induced cytotoxicity by measuring combination index at 2000 nM preincubated for 48 hrs followed by cisplatin treatment measured after 72 hrs by MTT assay
CAL-27 [17] = assay: Potentiation of cisplatin-induced apoptosis in human CAL27 cells at 0.5 uM preincubated for 48 hrs followed by cisplatin treatment for 6 hrs measured after 24 hrs by propidium iodide dye-based flow cytometry; assay type: functional, cell-based
CAL-27 [18] = assay: Potentiation of 0.316 uM cisplatin-induced cytotoxicity against human CAL27 cells assessed as decrease in cell viability by measuring combination index at 500 nM preincubated for 48 hrs followed by cisplatin treatment measured after 72 hrs by MTT assay

T1 sequence (Q13547 whole entry, looked up): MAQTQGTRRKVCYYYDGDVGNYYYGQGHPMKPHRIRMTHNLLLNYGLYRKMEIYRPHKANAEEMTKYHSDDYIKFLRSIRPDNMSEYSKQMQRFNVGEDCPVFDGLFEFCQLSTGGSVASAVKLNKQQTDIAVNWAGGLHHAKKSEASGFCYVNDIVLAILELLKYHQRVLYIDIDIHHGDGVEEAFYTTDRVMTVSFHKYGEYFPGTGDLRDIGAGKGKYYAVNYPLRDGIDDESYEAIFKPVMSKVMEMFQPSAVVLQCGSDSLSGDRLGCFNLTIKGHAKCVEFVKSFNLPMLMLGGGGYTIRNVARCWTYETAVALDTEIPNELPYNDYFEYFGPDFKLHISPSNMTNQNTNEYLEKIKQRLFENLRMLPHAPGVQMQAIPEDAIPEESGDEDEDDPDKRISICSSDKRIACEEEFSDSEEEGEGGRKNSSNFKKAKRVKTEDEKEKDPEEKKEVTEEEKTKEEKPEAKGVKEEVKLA
T1 sequence (Q9UBN7 whole entry, looked up): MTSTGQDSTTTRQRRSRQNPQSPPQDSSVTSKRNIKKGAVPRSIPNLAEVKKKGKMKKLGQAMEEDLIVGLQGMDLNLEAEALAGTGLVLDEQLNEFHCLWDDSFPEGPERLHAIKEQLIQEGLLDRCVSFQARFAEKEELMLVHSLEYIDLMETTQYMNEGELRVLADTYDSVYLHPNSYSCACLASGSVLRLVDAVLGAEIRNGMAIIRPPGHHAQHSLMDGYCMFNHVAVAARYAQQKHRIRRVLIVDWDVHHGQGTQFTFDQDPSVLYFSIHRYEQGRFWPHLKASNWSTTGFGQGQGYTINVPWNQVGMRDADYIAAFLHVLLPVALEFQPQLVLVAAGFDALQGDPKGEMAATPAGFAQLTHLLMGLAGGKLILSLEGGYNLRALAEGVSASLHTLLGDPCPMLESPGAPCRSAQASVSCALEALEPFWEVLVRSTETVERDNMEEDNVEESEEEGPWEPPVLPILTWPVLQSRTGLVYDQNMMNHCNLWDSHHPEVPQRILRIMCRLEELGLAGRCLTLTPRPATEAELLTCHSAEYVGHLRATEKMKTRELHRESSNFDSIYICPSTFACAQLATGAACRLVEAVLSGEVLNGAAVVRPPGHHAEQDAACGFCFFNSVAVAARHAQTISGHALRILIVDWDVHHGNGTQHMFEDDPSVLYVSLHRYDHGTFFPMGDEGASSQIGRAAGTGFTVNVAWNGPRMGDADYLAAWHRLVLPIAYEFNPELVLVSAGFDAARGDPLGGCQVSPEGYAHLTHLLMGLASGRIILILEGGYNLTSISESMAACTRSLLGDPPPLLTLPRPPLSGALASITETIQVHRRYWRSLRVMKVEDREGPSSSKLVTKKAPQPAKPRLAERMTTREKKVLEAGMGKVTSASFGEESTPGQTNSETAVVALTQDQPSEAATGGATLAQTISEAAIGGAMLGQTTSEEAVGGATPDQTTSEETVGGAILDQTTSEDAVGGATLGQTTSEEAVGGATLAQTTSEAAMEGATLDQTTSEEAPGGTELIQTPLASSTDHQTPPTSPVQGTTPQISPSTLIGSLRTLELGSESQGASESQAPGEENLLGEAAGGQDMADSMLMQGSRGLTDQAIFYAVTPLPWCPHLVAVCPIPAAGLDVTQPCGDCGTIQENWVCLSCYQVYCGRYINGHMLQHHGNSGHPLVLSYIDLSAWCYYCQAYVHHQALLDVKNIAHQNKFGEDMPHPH

SMILES	fold change (FC) (CAL-27 [1])	CI (CAL-27 [2])	CI (CAL-27 [3])	CI (CAL-27 [4])	CI (CAL-27 [5])	CI (CAL-27 [6])	CI (CAL-27 [7])	CI [8]	CI [9]	Activity (CAL-27 [10])	CI [11]	CI [12]	CI [13]	CI [14]	CI [15]	CI [16]	Activity (CAL-27 [17])	CI (CAL-27 [18])
COc1cc(NC(=O)NOCCCCCC(=O)NO)c2ncccc2c1	7.1	0.77	0.67	0.86	0.37	0.4	0.66	0.82	0.47	inactive	0.49	0.49	0.51	0.65	0.68	0.6	–	–
COc1cc(NC(=O)NOCCCCCC(=O)NO)c2nccc(C)c2c1	–	–	–	–	–	–	–	–	–	–	–	–	–	–	–	–	Active	<0.2
